Measurements as given in ChEMBL document CHEMBL1150125, “Antiplasmodial activity of alkaloids from various strychnos species” (J Nat Prod, 2002).

What was measured:
HCT-116 = assay: Cytotoxicity against human HCT116 cells after 72 hrs by WST1 assay; type: cell-based; settings: HCT-116, 72 h
Summary of the method: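 HCT-116 colon cancer cells were seeded at 5000 per well in medium containing the test drugs, with matched DMSO controls. After 72 h, WST-1 was added for 30 min at 37 °C. Absorbance was read against a cell-free medium plus WST-1 blank and expressed as percent of control. Two independent experiments were run, each in triplicate, and means ± SEM were calculated.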

[1] = Selectivity index, ratio of IC50 for human HCT116 cells to IC50 for chloroquine-resistant Plasmodium falciparum W2/Indochina; type: toxicity, cell-based, HCT-116; settings: HCT116 cells versus Plasmodium falciparum W2/Indochina, read-out: Ratio IC50
Summary of the method: (§1)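 Selectivity index = IC50 in HCT-116 cells / IC50 in P. falciparum. Cell IC50: 5000 HCT-116 cells per well with drug, DMSO controls, 72 h incubation, then WST-1 for 30 min at 37 °C. Absorbance read against a cell-free blank and expressed as percent of control. Two independent experiments, each in triplicate, means ± SEM.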

[2] = Selectivity index, ratio of IC50 for human HCT116 cells to IC50 for moderately chloroquine-resistant Plasmodium falciparum FCB1-R/Colombia; type: toxicity, cell-based, HCT-116; settings: HCT116 cells versus Plasmodium falciparum FCB1-R/Colombia, read-out: Ratio IC50; summary of the method: as §1
Plasmodium falciparum [3] = assay: Antiplasmodial activity against chloroquine-resistant Plasmodium falciparum FCB1-R/Colombia by [3H]hypoxanthine uptake; type: functional, organism-based
Summary of the method: (§2)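 Asexual erythrocytic stages kept in continuous culture (Trager and Jensen method). Each sample run as eight 4-fold dilutions, final 20 to 0.0012 µg/mL, in duplicate. IC50 and IC90 derived; number of independent experiments per value given separately.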

Plasmodium falciparum [4] = assay: Antiplasmodial activity against chloroquine-resistant Plasmodium falciparum W2/Indochina by [3H]hypoxanthine uptake; type: functional, organism-based; summary of the method: as §2
Plasmodium falciparum [5] = assay: Antiplasmodial activity against chloroquine-sensitive Plasmodium falciparum FCA 20/ Ghana by [3H]hypoxanthine uptake; type: functional, organism-based; summary of the method: as §2
[6] = Selectivity index, ratio of IC50 for human HCT116 cells to IC50 for chloroquine-sensitive Plasmodium falciparum FCA 20/ Ghana; type: toxicity, cell-based, HCT-116; settings: HCT116 cells versus Plasmodium falciparum FCA 20/Ghana, read-out: Ratio IC50; summary of the method: as §1
Plasmodium falciparum [7] = assay: Antiplasmodial activity against chloroquine-sensitive Plasmodium falciparum FCA 20/ Ghana at 50 uM; settings: read-out: INH
[8] = Plasmodium falciparum, FCB1-R/Colombia
[9] = Plasmodium falciparum, W2/Indochina
[10] = Plasmodium falciparum, FCA 20/ Ghana

Row | SMILES | IC50 (HCT-116) | selectivity ratio [1] | selectivity ratio [2] | IC50 (Plasmodium falciparum [3]; [8]) | IC90 (Plasmodium falciparum [3]; [8]) | IC50 (Plasmodium falciparum [4]; [9]) | IC90 (Plasmodium falciparum [4]; [9]) | IC50 (Plasmodium falciparum [5]; [10]) | IC90 (Plasmodium falciparum [5]; [10]) | selectivity ratio [6] | IC50 (Plasmodium falciparum [3]) | IC90 (Plasmodium falciparum [3]) | IC50 (Plasmodium falciparum [4]) | IC90 (Plasmodium falciparum [4]) | IC50 (Plasmodium falciparum [5]) | IC90 (Plasmodium falciparum [5]) | inhibition at 50 µM (Plasmodium falciparum [7])
1 | C/C=C1/CN2[C@@H](C3=C[C@@H]4[C@@H]5N(C3=O)c3ccccc3[C@@]53CCN5C/C(=C/CO)[C@@H]4C[C@H]53)C[C@@]34c5ccccc5N5C(=O)CC=C([C@H]1C[C@H]23)[C@H]54 | 16200 nM | 115 | 78.3 | 207 nM | 1470 nM | 140 nM | 1350 nM | 847 nM | 4350 nM | 19.1 |  |  |  |  |  |  | 
2 | C/C=C1\CN2CC[C@]34c5ccccc5N5[C@H]3[C@@H]([C@H]3O[C@@H]5[C@]5(OC)[C@@H]6N3c3ccccc3[C@@]63CCN6C/C(=C\C)[C@@H]5C[C@H]63)[C@H]1C[C@H]24 | 24500 nM | 200 | 15.9 | 1540 nM | 9520 nM | 122 nM | 2840 nM | 540 nM | 2530 nM | 45.3 |  |  |  |  |  |  | 
3 | C/C=C1\CN2CC[C@]34c5ccccc5N5[C@@H]6O[C@H]([C@H]([C@H]53)[C@H]1C[C@H]24)N1c2ccccc2[C@]23CCN4C/C(=C/C)[C@H](C[C@H]42)[C@H]6[C@H]13 (stereo in doubt; 52) [MATOPENSINE] | 12000 nM | 49.5 | 33.1 |  |  |  |  |  |  | 9.59 | 362 nM | 4110 nM | 243 nM | 7740 nM | 1250 nM | 6630 nM | 
4 | CC [ETHANE] |  |  |  |  |  |  |  |  |  |  |  |  |  |  |  |  | < 30%
5 | CC[C@H]1CN2CCC3c4ccc(O)c([C@@H]5CCCN5C)c4NC3[C@@H]2C[C@@H]1C[C@H]1c2[nH]c3ccccc3c2CCN1C (stereo partly specified) [ISOSTRYCHNOPENTAMINE] | 7470 nM | 49.1 | 71.8 | 104 nM | 386 nM | 152 nM | 628 nM | 120 nM | 450 nM | 62.3 |  |  |  |  |  |  | 
6 | C/C=C1/CN2CCc3c([nH]c4ccccc34)[C@@H]2C[C@@H]1C1=CN2c3ccccc3[C@@]34CCN5CC6=CCO[C@@H]1[C@@H]([C@H]23)[C@H]6C[C@H]54 [LONGICAUDATINE] | 4930 nM | 7.96 | 8.81 | 560 nM | 3640 nM | 569 nM | 4830 nM | 986 nM | 3870 nM | 4.59 |  |  |  |  |  |  | 
7 | CC[C@H]1CN2CCC3c4ccccc4NC3[C@@H]2C[C@@H]1C[C@H]1NCCc2c1[nH]c1ccccc21 (stereo partly specified) [OCHROLIFUANINE A] | 16100 nM | 32.8 | 60.7 | 266 nM | 1020 nM | 492 nM | 1380 nM | 118 nM | 495 nM | 136 |  |  |  |  |  |  | 
8 | CC[C@H]1CN2CCC3c4ccccc4NC3[C@H]2C[C@@H]1C[C@@H]1NCCc2c1[nH]c1ccccc21 (stereo partly specified) [OCHROLIFUANINE E] | 5700 nM | 3 | 8.12 | 702 nM | 2420 nM | 1900 nM | 6760 nM | 276 nM | 1490 nM | 20.7 |  |  |  |  |  |  | 
9 | O=C1C[C@@H]2OCC=C3CN4[C@@H](C5=C[C@@H]6[C@@H]7N(C5=O)c5ccccc5[C@@]75CCN7C/C(=C/CO)[C@@H]6C[C@H]75)C[C@]56c7ccccc7N1[C@H]5[C@@H]2[C@H]3C[C@H]46 [STRYCHNOGUCINE B] | 15000 nM | 176 | 28.3 | 529 nM | 2240 nM | 85 nM | 358 nM | 617 nM | 3790 nM | 24.3 |  |  |  |  |  |  | 
